A word on the IC50: it is the concentration needed to halve the response being measured.

Structures are written as SMILES.

The values that follow come from ChEMBL document CHEMBL1122045, “Synthesis and pharmacological evaluation of reduced diastereoisomeric and quaternary ammonium derivatives of calcium antagonistic (methylenedioxy)indenes on the isolated rat aorta” (J Med Chem, 1982).

Experiment [1] is filed under the species Rattus norvegicus. The experiment can be described thus: Evaluated for its potency (IC 50) against potassium Chloride (KCl) (at a dose level of 40 mM) induced aortic contractions in male Sprague-Dawley rats. Particulars: Aorta. The experiment is classed as functional. In outline: (§1)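 Thoracic aorta segments (2.5 cm) from male Sprague–Dawley rats (250–300 g) were equilibrated 1–1.5 h, then contracted with NE 1×10^-7 M or KCl 40 mM, final bath levels. Compound was added in rising concentrations, up to 30 min per step. Tension was taken as % of pre-drug control, fatigue-adjusted. Per-tissue probit transform with linear regression gave IC50.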

Experiment [2] is filed under the species Rattus norvegicus. The experiment can be described thus: Evaluated for its potency against norepinephrine (NE) (at a dose level of 10 E-7 M) induced aortic contractions in male Sprague-Dawley rats. Format: functional. Particulars: Aorta. Summed up: as §1

In the case of `CCCCC1=Cc2cc3c(cc2C1N(C)C)OCO3` (stereo not given), the IC50 was determined as 20.3 µM in the experiment filed under Rattus norvegicus [1] and 74.1 µM in the experiment filed under Rattus norvegicus [2].
The corresponding values for `CCC[C@@H]1Cc2cc3c(cc2[C@H]1N(C)C)OCO3` are 98.9 µM and 383 µM.
On to `CCCC[C@@H]1Cc2cc3c(cc2[C@H]1N(C)C)OCO3`, for which the IC50 was 31.1 µM in the experiment listed under Rattus norvegicus [1] and 151 µM in the experiment filed under Rattus norvegicus [2].
As for `CCCC[C@@H]1Cc2cc3c(cc2[C@@H]1N(C)C)OCO3`, the IC50 in the experiment filed under Rattus norvegicus [1] turned out to be 17.4 µM; in the experiment filed under Rattus norvegicus [2] it was 37.9 µM.
Regarding `CCC[C@@H]1Cc2cc3c(cc2[C@@H]1N(C)C)OCO3`, the figures for the 50% inhibitory concentration (IC50) in the experiment listed under Rattus norvegicus [1] and in the experiment filed under Rattus norvegicus [2] were 30 µM and 59.4 µM, respectively.
The corresponding values for `CCCC1=Cc2cc3c(cc2C1N(C)C)OCO3` (stereo not given) are 21.4 µM and 78.2 µM.
`CCCC1=Cc2cc3c(cc2C1[N+](C)(C)C)OCO3` (stereo not given): the IC50 was determined as 547 µM in the experiment listed under Rattus norvegicus [1] and 382 µM in the experiment listed under Rattus norvegicus [2].
For the compound `CCCCC1=Cc2cc3c(cc2C1[N+](C)(C)C)OCO3` (stereo not given), the IC50 in the experiment listed under Rattus norvegicus [1] was 169 µM; in the experiment listed under Rattus norvegicus [2], 128 µM.
As for `CCC[C@@H]1Cc2cc3c(cc2[C@@H]1[N+](C)(C)C)OCO3`, the results for the IC50 in the experiment listed under Rattus norvegicus [1] and in the experiment listed under Rattus norvegicus [2] were 871 µM and 1020 µM, respectively.
Consider `CCCC[C@@H]1Cc2cc3c(cc2[C@@H]1[N+](C)(C)C)OCO3`, for which the IC50 in the experiment listed under Rattus norvegicus [1] amounted to 175 µM; in the experiment listed under Rattus norvegicus [2], 281 µM.
